# This is one part of a sample in which hits are shown more often than they occur.
# Myeloid diff 2: promotes myeloid progenitor differentiation | ER-HoxA9 myeloid progenitors, lysozyme-GFP differentiation, flow cytometry | 1% of 360,000 active | AID 624256 | calls only at 10 µM;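 active means normalized GFP-positive differentiation at or above the plate's own cutoff, the solvent-only control mean plus 3 SD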;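 further: cells exposed to compound for four days before flow analysis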
# ABCB6 inh 2: blocks the human ABCB6 transporter | 0.19% of 360,000 active | AID 602162 | Q9NP58 | K562-ABCB6 porphyrin accumulation, flow cytometry, 1 h; active compounds read low | fluorescence ratio to DMSO, % at 10 µM;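 active means fluorescence ratio to DMSO below 75%, the collection mean minus 3 SD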;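 further: signal is porphyrin accumulated inside mitochondria; 100% equals median channel fluorescence of DMSO control wells; lower ratio means ABCB6 inhibition with less porphyrin fluorescence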
# Target sequence (Q9NP58 whole entry, looked up): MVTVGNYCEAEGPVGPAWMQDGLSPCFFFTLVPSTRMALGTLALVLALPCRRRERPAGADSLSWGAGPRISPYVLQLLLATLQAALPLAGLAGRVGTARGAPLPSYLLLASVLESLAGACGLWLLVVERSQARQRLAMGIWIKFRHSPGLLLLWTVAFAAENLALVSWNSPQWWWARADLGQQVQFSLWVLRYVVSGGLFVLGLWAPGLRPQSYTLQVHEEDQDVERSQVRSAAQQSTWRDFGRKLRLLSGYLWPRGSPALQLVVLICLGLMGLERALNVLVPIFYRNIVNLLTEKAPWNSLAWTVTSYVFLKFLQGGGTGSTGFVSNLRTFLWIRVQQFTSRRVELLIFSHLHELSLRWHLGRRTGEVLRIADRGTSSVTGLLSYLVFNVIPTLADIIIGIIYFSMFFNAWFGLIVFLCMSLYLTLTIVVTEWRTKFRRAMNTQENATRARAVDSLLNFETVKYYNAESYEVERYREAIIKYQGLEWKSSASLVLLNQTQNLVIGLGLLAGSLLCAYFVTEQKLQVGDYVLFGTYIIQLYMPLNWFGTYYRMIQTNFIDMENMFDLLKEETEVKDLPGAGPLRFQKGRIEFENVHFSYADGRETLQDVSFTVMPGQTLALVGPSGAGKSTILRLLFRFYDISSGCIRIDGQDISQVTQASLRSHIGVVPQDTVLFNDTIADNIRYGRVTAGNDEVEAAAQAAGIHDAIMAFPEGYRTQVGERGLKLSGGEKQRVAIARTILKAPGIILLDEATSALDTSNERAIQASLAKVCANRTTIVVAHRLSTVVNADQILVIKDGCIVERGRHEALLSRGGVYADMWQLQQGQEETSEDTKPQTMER
# XiGFP reactiv: activators of X-chromosome reactivation in mouse fibroblasts; XiGFP mouse fibroblasts, % GFP-positive cells imaging, 3 d; cells co-treated with 5-aza-dC sensitizer; scaled so ellipticine positive control = 100%; activation, % at 7.58 µM; 0.055% of 360,000 active;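 active means mean normalized replicate activation at least 10% and every replicate at or above 10%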;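 further: 0% = median of on-plate neutral control wells and 100% = ellipticine 6 µM median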
#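 assay system = SV40-immortalized XiGFP fibroblast cells, line 68-5-11 | buffer or medium = DMEM plus 5-aza-dC sensitizer | doses = single-point pinned compound dosing | times = 3-day compound exposure, then 15 min fixation at room temperature | benchmarks = positive control ellipticine, 6 µM final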
# Myeloid diff: myeloid differentiation induction. shares compounds with Myeloid diff 2. ER-HoxA9 myeloid progenitors, GFP/Mac1 double-positive flow. calls only. 2% of 2,300 active;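 active means share of green or green-and-red cells above 9 and 9% in run 1 or 4 and 3% in run 2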
# GFP autofluor: compound fluorescence in myeloid differentiation counter-screen | shares compounds with Myeloid diff 2 | ER-HoxA9 myeloid progenitors, no estrogen, GFP autofluorescence flow cytometry; vehicle wells 0%, positive control 100% | fluorescence response, % (test concentration not listed) | 7.4% of 2,300 active | AID 651707;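 active means over 5% cells positive for green fluorescent reporter, or over 2% positive for both it and APC stain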;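 further: range taken on the double positive population between DMSO and positive control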
# The depositor's hits bear a star; i = inactive; · = no result shown; + = active, no number.
SMILES,Myeloid diff 2,ABCB6 inh 2,XiGFP reactiv,Myeloid diff,GFP autofluor
CN(C(=O)c1cc2sccc2n1C)C1CCCCC1,+,101,·,i,0
O=C(NC1CCCCC1)C(c1ccco1)N(CCc1ccccc1)C(=O)C(F)(F)F (stereo not given),i,97,·,i,0
O=C(C1CCOCC1)N1CC(=O)N2[C@@H](CO)[C@H](c3ccc(C#CC4CCCCC4)cc3)[C@@H]2C1,·,·,0,·,·
O=C(Cc1ccncc1)NCC[C@@H]1CC[C@@H](NC(=O)Nc2ccc(F)cc2)[C@@H](CO)O1,·,·,0,·,·
Cc1cccc(C)c1NC(=O)Nc1cccs1,i,109,·,i,0
O=[N+]([O-])CC(c1ccccc1)c1c[nH]c2ccccc12 (stereo not given),+,88,0,i,0
CCCOc1nnnn1-c1ccccc1,i,93,·,·,·
C[C@@H]1CCCCO[C@@H](CN(C)C)[C@H](C)CN([C@H](C)CO)C(=O)c2cc(NC(=O)Nc3ccc(C(F)(F)F)cc3)ccc2O1,·,·,0,·,·
COCC(=O)Nc1ccc2c(c1)[C@@H]1C[C@@H](CC(=O)NCc3ccc(OC)cc3)O[C@@H](CO)[C@@H]1O2,·,·,0,·,·
O=C(Nc1cccc(NC(=O)c2ccc(Br)o2)n1)c1ccc(Br)o1,i,94,·,·,·
C[C@@H]1CN([C@@H](C)CO)S(=O)(=O)c2ccc(C3=CCCCC3)cc2O[C@H]1CN(C)C(=O)Cc1cccnc1,·,·,0,·,·
COc1ccc(NC(=O)CN(C)S(=O)(=O)c2ccccc2)cc1,i,88,·,·,·
CNC[C@@H]1Oc2c(NC(=O)c3nc4ccccc4s3)cccc2C(=O)N([C@@H](C)CO)C[C@H]1C,·,·,0,·,·
Cc1nc(SCC(=O)NCc2ccccc2)c2c(=O)n(C)c(=O)n(C)c2n1,i,96,0,·,·
COc1ccc2c3c([nH]c2c1)[C@H](CO)N(C(=O)Nc1ccc(F)cc1)CC31CN(C(=O)Cc2ccccc2)C1,·,·,0,·,·
c1ccc2c(c1)Cn1nnnc1-2,i,96,·,·,·
Cc1noc(C)c1S(=O)(=O)Nc1cccc2c1O[C@@H](CN(C)Cc1ccc(Cl)c(Cl)c1)[C@@H](C)CN([C@@H](C)CO)C2=O,·,·,0,·,·
COc1ccc(OC)c(CNC(=O)CCCc2cn(C)c3ccccc23)c1,i,103,0,·,·
CO[C@H]1CN(C)C(=O)c2ccc(NC(=O)Nc3ccccc3)cc2OC[C@H](C)N(CC2CC2)C[C@H]1C,·,·,0,·,·
C/C(=N\NC(=O)c1cc2ccccc2cc1O)c1ccc2c(c1)OCO2,i,111,·,·,·
O=C(C[C@H]1CC[C@H]2[C@@H](COC[C@H](O)CN2Cc2cccc(Cl)c2)O1)N1CCCCC1,·,·,0,·,·
CCc1ccc(CNCc2ccc(OCC(O)CN(C)Cc3ccccc3)cc2)nc1 (stereo not given),+,90,0,i,1
CCCN(C)C[C@@H]1OCCCC[C@H](C)Oc2ccc(NC(=O)Cc3ccccc3)cc2C(=O)N([C@@H](C)CO)C[C@@H]1C,·,·,0,·,·
C/C(=N\N=C(/N)SC1CC(=O)N(c2cccc(Cl)c2)C1=O)c1cccs1 (stereo not given),i,98,·,·,·
C[C@H]1CN([C@@H](C)CO)C(=O)c2cc(NS(=O)(=O)c3cccs3)ccc2O[C@@H]1CN(C)Cc1ccncc1,·,·,0,·,·
SMILES,Myeloid diff 2,ABCB6 inh 2,XiGFP reactiv,Myeloid diff,GFP autofluor
COC(=O)c1c(NC(=O)C2(C)Cc3ccccc3C(=O)O2)sc2c1CCCC2 (stereo not given),+,96,·,i,0
NNC(=O)c1csc(-c2ccccc2)n1,+,103,0,i,0
COc1cccc(Oc2cnc(N)nc2-c2ccc(OC)cc2O)c1,i,95,·,·,·
C[C@@H]1CCCCO[C@H](CN(C)C(=O)C2CCCCC2)[C@H](C)CN([C@H](C)CO)C(=O)c2cc(NC(=O)Cc3ccccc3)ccc2O1,·,·,0,·,·
Fc1ccc(C(c2nnnn2C2CCCC2)N2CCN(Cc3ccncc3)CC2)cc1 (stereo not given),+,99,·,i,0
Cc1ccc(S(=O)(=O)CCSc2nc(C)cc(C)c2C#N)cc1,+,99,·,i,0
N#CC(C#N)=C1NC2(CCCCC2)Cc2ccccc21,i,96,0,·,·
CCSc1nc(N)c(C#N)c(-c2ccccc2Cl)c1C#N,i,88,·,·,·

# High-throughput results (PubChem BioAssay)
